Test results reported in ChEMBL document CHEMBL1157671, “Synthesis and biological evaluation of trifluralin analogues as antileishmanial agents” (Bioorg Med Chem, 2010).

How the values were obtained:
[1] = Cytotoxicity against human RBC assessed as hemolysis after 1 hr by microplate reader method; assay type: cell-based, Erythrocyte; conditions: red blood cells (RBC)
In short: (§1)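 Washed RBCs from EDTA blood of healthy donors mixed 1:1 with compound in PBS (100 to 6.25 μM), 1 h at 37 °C, then centrifuged. Supernatant absorbance at 550 nm, reference 620 nm; % hemolysis = (A − A0)/(Amax − A0) × 100, PBS background, water as 100%. Triplicates.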

Leishmania infantum [2] = assay: Antileishmanial activity against Leishmania infantum A1 amastigotes infected in human THP1 cells assessed as reduction in intracellular parasite load after 48 hrs by Giemsa staining; assay type: functional, organism-based; conditions: A1, THP-1, 48 h
In short: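 THP-1 differentiated with 1 μM retinoic acid for 72 h, then infected overnight with L. infantum promastigotes at 8:1 parasite/cell, 37 °C/5% CO2. Free parasites removed over Histopaque 1077; cells at 4 × 10^5/mL exposed to compound 48 h at 37 °C/5% CO2. Infected cells counted microscopically after Giemsa staining; IC50 ± σ by sigmoidal regression, three independent experiments.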

[3] = Ratio of miltefosine HC50 to compound HC50 for human RBC; assay type: cell-based, Erythrocyte; conditions: red blood cells (RBC), read-out: Ratio IC50
[4] = Cytotoxicity against human THP1 cells after 48 hrs by propidium iodide and SYBR14 satining-base flow cytometry; assay type: cell-based; conditions: THP-1 cells
In short: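 THP-1 cells at 1×10^6 cells/mL treated with compound (50 to 1.56 μM); stained with 12 μM PI and 100 nM SYBR-14 and live/dead ratio read by flow cytometry (488 nm laser; 545 and 645 nm emission). Incubation time given as 72 h in methods, 48 h in figure legend. Triplicates; CC50 derived from dose–response.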

[5] = Aqueous solubility in water by UV spectrophotometry; conditions: buffer
[6] = Cytotoxicity against human RBC assessed as hemolysis at 100 uM after 1 hr by microplate reader method; assay type: cell-based, Erythrocyte; conditions: red blood cells (RBC), read-out: Activity; in short: as §1
Leishmania infantum [7] = assay: Ratio of miltefosine IC50 to compound IC50 for Leishmania infantum A1 amastigotes infected in human THP1 cells; assay type: functional, THP-1
Leishmania donovani = assay: Antileishmanial activity against Leishmania donovani MHOM/IN/80/DD8/LEM 703 promastigotes after 72 hrs by propidium iodide and SYBR14 satining-base flow cytometry; assay type: functional, organism-based; conditions: MHOM/IN/80/DD8/LEM 703, 72 h
In short: (§2)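 Promastigotes grown in RPMI 1640 with 10% FCS, L-glutamine and antibiotics at 26 °C; seeded at 1×10^6 cells/mL with compound (DMSO/ethanol 50:50 stock, 2-fold dilutions 100 to 0.8 μM in medium) at 26 °C for 72 h. Stained with 12 μM PI and 100 nM SYBR-14 in HEPES-buffered saline with 10% BSA; live/dead read by flow cytometry. IC50 ± σ by sigmoidal regression, three independent experiments.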

Leishmania infantum [8] = assay: Antileishmanial activity against Leishmania infantum MHOM/TN/80/IPT1/LEM 235 promastigotes after 72 hrs by propidium iodide and SYBR14 satining-base flow cytometry; assay type: functional, organism-based; conditions: MHOM/TN/80/IPT1/LEM 235, 72 h; in short: as §2

SMILES | HC50 at 1 h [1] [µM] | IC50 (Leishmania infantum [2]) [µM] | selectivity ratio [3] | CC50 at 48 h [4] [µM] | solubility [5] [ppm] | hemolysis at 1 h, 100 µM [6] [%] | Ratio IC50 (Leishmania infantum [7]) | IC50 (Leishmania donovani) [µM] | IC50 (Leishmania infantum [8]) [µM]
O=[N+]([O-])c1cc(C(F)(F)F)cc([N+](=O)[O-])c1Nc1cccc(O)c1 | > 100 | 2.2 | 2 | 35 | 9.5 | 1.4 | – | – | –
O=[N+]([O-])c1cc(C(F)(F)F)cc([N+](=O)[O-])c1Nc1ccccc1O | > 100 | 1.1 | 2 | > 50 | 20 | 1.2 | 2.5 | – | –
CN(C)c1c([N+](=O)[O-])cc(C(F)(F)F)cc1[N+](=O)[O-] | > 100 | 7.3 | 2 | > 50 | 4.6 | 0 | – | > 100 | > 100
CCCCCN(CCO)c1c([N+](=O)[O-])cc(C(F)(F)F)cc1[N+](=O)[O-] | > 100 | > 50 | 2 | > 50 | 6 | 0.8 | – | – | –
CCCCCCN(CCO)c1c([N+](=O)[O-])cc(C(F)(F)F)cc1[N+](=O)[O-] | > 100 | > 50 | 2 | 10 | 5.7 | 0.7 | – | – | –
CCCN(CCO)c1c([N+](=O)[O-])cc(C(F)(F)F)cc1[N+](=O)[O-] | > 100 | > 50 | 2 | > 50 | 72.3 | 0.2 | – | > 100 | > 100
O=[N+]([O-])c1cc(C(F)(F)F)cc([N+](=O)[O-])c1N1CCOCC1 | > 100 | 0.5 | 2 | > 50 | 18.6 | 0.3 | 5 | > 100 | > 100
CCCCN(CCO)c1c([N+](=O)[O-])cc(C(F)(F)F)cc1[N+](=O)[O-] | > 100 | 1.2 | 2 | > 50 | 22.6 | 0.5 | 2.5 | > 100 | > 100
O=[N+]([O-])c1cc(C(F)(F)F)cc([N+](=O)[O-])c1N1CCCCC1 | > 100 | > 50 | 2 | > 50 | 0.8 | 1.2 | – | – | –
CCN(CCO)c1c([N+](=O)[O-])cc(C(F)(F)F)cc1[N+](=O)[O-] | > 100 | > 50 | 2 | > 50 | 157.4 | 0.4 | – | > 100 | > 100
O=[N+]([O-])c1cc(C(F)(F)F)cc([N+](=O)[O-])c1Nc1ccc(O)cc1 | > 100 | 1.8 | 2 | 40 | 11.4 | 1.4 | – | 0.6 | 2.2
O=[N+]([O-])c1cc(C(F)(F)F)cc([N+](=O)[O-])c1NC1CCCCC1 | > 100 | 9.1 | 2 | > 50 | 0.1 | 1.1 | – | – | –
CCCCCCCCCCCCCCCCOP(=O)([O-])OCC[N+](C)(C)C [MILTEFOSINE] | 38.3 | 2.7 | – | 28.6 | – | – | – | – | –
CCCN(CCC)c1c([N+](=O)[O-])cc(C(F)(F)F)cc1[N+](=O)[O-] [TRIFLURALIN] | > 100 | > 50 | 2 | > 50 | 0.5 | 1.3 | – | > 100 | > 100
